aDG glyco act: activators of alpha-DG glycosylation, primary screen, uHTS, Pro5-aDG cells, AlphaScreen | alpha-DG glycosylation AlphaScreen (IIH6); 0% Pro5, 100% B10-LARGE cell signal | activation, % at 10 µM | hit rate 0.22% among 360,000;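 active = activation of at least 8% versus controls, or a plate z-score of at least 8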;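 note: Pro5 are CHO cells carrying HIG-tagged alpha-DG that lacks glycosylation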
Jurkat NFkB inh: inhibitors of induced NF-kB luciferase reporter, primary screen, TCR NF-kB activation inhibitor project, cell-based, luminescence, uHTS; AID 435003, 2010; hit rate 0.53% among 330,000; inhibition, % at 4 µM; Jurkat, PMA/ionomycin-induced NF-kB luciferase reporter; in the data active = inhibition above about 50%
697 NFkB inh: inhibitors of PMA/ionomycin-induced NF-kB reporter, 697 cells, primary screen, B-cell NF-kB inhibitor project, cell-based, luminescence, uHTS; AID 435022, 2010; 697 B-cell NF-kB luciferase reporter, 16 h; inhibition, % at 4 µM; hit rate 0.33% among 330,000; in the data active = inhibition above about 35%
MPTP block: mitochondrial permeability transition pore inhibitors, primary screen, biochemical, isolated mouse mitochondria, absorbance; AID 602449, 2012; hit rate 1.4% among 360,000; inhibition, % at 10 µM; Ca2+ swelling absorbance, 30 min;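 active = inhibition of 50% or more, scaled per plate between neutral and stimulator controls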;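 note: 0% = DMSO wells given calcium and 100% = 1 mM EGTA wells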
NR2E3 ag-1: NR2E3 agonists in two-hybrid cells, primary screen, cell-based, luminescence, CHO-S, Gal4-NCOR/VP16-NR2E3. luciferase. inhibition of corepressor binding, % at 3.98 µM. hit rate 0.35% among 360,000;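 active = inhibition above the mean of all tested compounds plus 3 SD, cut at about 70% in these data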;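 note: 0% = DMSO with NR2E3 transfected cells and 100% = cells lacking NR2E3 construct; higher means lower luciferase signal from less NR2E3 corepressor binding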
Target sequence (Q9Y5X4 whole entry, looked up, the tested form may be a part): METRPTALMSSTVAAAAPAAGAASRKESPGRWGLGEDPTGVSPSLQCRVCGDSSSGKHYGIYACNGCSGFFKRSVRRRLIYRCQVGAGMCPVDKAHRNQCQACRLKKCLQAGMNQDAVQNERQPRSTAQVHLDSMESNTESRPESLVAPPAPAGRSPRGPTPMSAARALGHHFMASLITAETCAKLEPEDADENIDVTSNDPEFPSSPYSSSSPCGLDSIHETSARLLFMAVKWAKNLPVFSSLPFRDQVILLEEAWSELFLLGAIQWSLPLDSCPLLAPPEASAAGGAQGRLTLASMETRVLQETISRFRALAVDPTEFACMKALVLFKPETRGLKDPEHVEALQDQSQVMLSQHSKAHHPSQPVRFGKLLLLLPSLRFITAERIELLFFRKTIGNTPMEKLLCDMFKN
NR2E3 ag-2: inhibitors of NR2E3-RetCOR corepressor binding, primary screen, NR2E3 agonist project, biochemical, TR-FRET, GST-NR2E3, biotin-RetCOR; AID 2300, 2010; Photoreceptor-specific nuclear receptor (Homo sapiens), Q9Y5X4; hit rate 0.12% among 320,000; 1536-well; inhibition of corepressor binding, % at 4.78 µM;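 active = percent inhibition above the cutoff of mean plus 3 SD of all tested compounds, set per screening campaign, cut at about 20% in these data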;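 note: 0% = DMSO wells and 100% = biotin wells as full block of FRET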
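Assay system: NR2E3–RetCOR corepressor complex. Quantity: 1.35 nM GST-NR2E3. Buffer or medium: pH 7.5 Tris-based buffer. Reagent: biotinylated RetCOR corepressor at 7 nM final. Schedule: 5 h at 4 °C. Detection: TR-FRET, emission read at 617 and 671 nm. Replicates: one well per compound, singlicate testing.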
NR2E3 ag conf: NR2E3 agonist confirmation in cells, cell-based, luminescence, CHO-S two-hybrid; AID 624378, 2012; CHO-S mammalian two-hybrid NR2E3-NCOR, luciferase luminescence; inhibition, % at 3.98 µM; shares compounds with NR2E3 ag-1; hit rate 51% among 2,300;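 active = average inhibition above a cutoff equal to the mean inhibition of all tested compounds plus one SD, cut at about 70% in these data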;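 note: 0% = DMSO in NR2E3 cells and 100% = DMSO in cells lacking NR2E3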
VP16 counter: GAL4-VP16 reporter modulators, confirmation, counter-screen for NR2E3 agonist project, cell-based, luminescence, CHO-S, high throughput; shares compounds with NR2E3 ag-1; CHO-S GAL4-VP16 luciferase reporter; inhibition, % at 3.98 µM; hit rate 29% among 2,300; AID 624379, 2012;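 active = mean inhibition above a cutoff equal to the average over all tested compounds plus one standard deviation, cut at about 70% in these data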;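 note: luciferase from a UAS reporter driven by GAL4-VP16 transactivation; 0% = DMSO with VP16-transfected cells and 100% = DMSO with cells lacking VP16; higher means less reporter light so more repression of VP16 activity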
An asterisk follows results filed as active; . = no result shown. Shown are actives, neighbours in structure and some others; about 2.4% of the full set was active somewhere.

SMILES	aDG glyco act	Jurkat NFkB inh	697 NFkB inh	MPTP block	NR2E3 ag-1	NR2E3 ag-2	NR2E3 ag conf	VP16 counter
Cc1sc(NC(=O)CN2CCOCC2)nc1-c1ccc2c(c1)CCN2S(=O)(=O)c1ccccc1	2	35	-21	21	56	3	85*	71*
c1ccc(N2CCN(c3nc(-c4ccccn4)nc4ccccc34)CC2)cc1	2	5	-4	-2	100*	0	23	15
CCN(CC)CCCNc1cc(C)nc2cc(-c3cccs3)nn12	0	-14	18	-2	7	-2	.	.
CC1OC(CC(=O)O)CC2=C1C(=O)c1c(O)cccc1C2=O (stereo not given)	-1	.	.	-3	101*	.	101*	99*
NS(=O)(=O)c1ccc(NC(=S)Nc2ccc(S(=O)(=O)Nc3nccs3)cc2)cc1	0	.	.	0	-16	.	.	.
COc1ccc(S(=O)(=O)N2CCCCC2)cc1NC(=S)Nc1ccccc1	0	0	15	3	91*	-3	86*	-12
Cc1c(Cl)ccc2sc(N3CCN(C(=O)C4=COCCO4)CC3)nc12	0	9	8	1	79*	-4	90*	55
O=C(CSc1cccc[n+]1[O-])c1cc2ccccc2o1	0	-31	-31	6	78*	2	-22	-16
CCOc1ccccc1NC(=O)CCCNC(=O)Cn1cnc2sc(C)c(C)c2c1=O	0	3	3	0	12	1	.	.
CCOc1ccc2oc(C(=O)Nc3ccc(C)cn3)c(C)c2c1	0	.	.	1	-71	.	.	.
NC(=O)c1ccccc1OCC(=O)N1CCC(Cc2ccccc2)CC1	1	33	-20	10	77*	2	92*	74*
CCN(CC)CCSc1nc2c([nH]1)c(=S)n(C)c(=O)n2C	1	.	.	0	-40	.	.	.
O=C(CCCN1C(=O)/C(=C/c2ccccc2Cl)SC1=S)NCCCN1CCOCC1	1	-9	34	-1	78*	2	-18	63
CC(C)c1ccc(/C=C(\c2nc3ccccc3[nH]2)S(=O)(=O)c2ccccc2)cc1	-1	9	-14	5	100*	-2	97*	7
CCCCn1c(N)c(N(C)C(=O)c2ccc(OCC3CCCO3)cc2)c(=O)[nH]c1=O (stereo not given)	0	18	7	0	2	6	.	.
CC(C)(CNC(=O)C1c2ccccc2-c2ccccc21)N1CCOCC1	0	-23	-10	-1	-2	-8	.	.
Nc1ccc(Oc2ccccc2-c2ccccc2)cc1	0	-13	14	1	48	-2	31	37
C/C(=N\NC(=O)c1ccc(Cl)cc1)c1ccc(Br)s1	0	-31	-38	0	-32	1	.	.
CCCCn1c(N)c(N(CC(C)C)C(=O)c2cccc(OCc3ccccc3)c2)c(=O)[nH]c1=O	0	4	5	0	4	4	.	.
COc1cc(/C=N/N2CCCCC2)cc([N+](=O)[O-])c1O	0	14	2	1	-13	-1	.	.
O=C(/C=C/c1ccc(F)cc1)c1ccc(N2CCOCC2)cc1	0	-15	-21	2	-25	0	.	.
COc1cccc(-c2ccc3nnc(SCC(=O)N4CCOCC4)n3n2)c1	0	17	22	-1	19	-2	.	.
O=C(NC(=O)N1CCN(c2cccc(Cl)c2)CC1)c1ccccc1	1	5	15	0	51	-2	85*	35
O=C(Cc1ccccc1[N+](=O)[O-])NCc1ccc(Cl)cc1	0	-22	-29	-3	-52	3	.	.
CCOc1ccc(OCc2cccc(C(=O)N3CCCC3)c2)cc1	0	7	-67	-2	-222	-2	.	.
SMILES	aDG glyco act	Jurkat NFkB inh	697 NFkB inh	MPTP block	NR2E3 ag-1	NR2E3 ag-2	NR2E3 ag conf	VP16 counter
O=C(C1=C(O)C(=O)N(c2nccs2)C1c1ccccc1)c1cc2ccccc2o1 (stereo not given)	0	-43	-44	4	66	7	95*	71*
S=c1nccc(-c2ccc3c(c2)CCO3)[nH]1	0	5	-14	0	-42	1	.	.
O=C(Nc1ccccc1)NC1CCCCCCC1	0	-65	-42	15	-80	0	.	.
Cn1c(N)c(C(=O)COC(=O)/C=C/c2cccc(Cl)c2)c(=O)n(C)c1=O	1	-2	-6	-1	-15	.	.	.
Cc1ccc(NS(=O)(=O)c2ccc(-n3cccn3)cc2)cc1F	0	1	-17	0	57	-1	37	37
Fc1ccc(C2=CC(c3ccco3)n3ncnc3N2)cc1 (stereo not given)	0	5	20	2	-1	-2	.	.
O=S(=O)(c1cccs1)N1CCN(CCOc2ccc(Cl)cc2)CC1	1	14	-9	-3	-3	3	.	.
CCOc1cc(CNc2ccc3c(c2)OCCO3)cc(Br)c1OCC	-1	42	-47	2	57	1	-6	-9
Cc1cc(C)n(CC(O)COc2ccccc2[N+](=O)[O-])n1 (stereo not given)	-1	10	-14	1	-23	-2	.	.
O=[N+]([O-])c1cc(Cl)c(O)c2ncccc12	0	24	0	-23	103*	.	99*	71*
CCOC(=O)C(C)Oc1cccc2c(=O)n(CC(=O)Nc3ccc4c(c3)OCCO4)ccc12 (stereo not given)	0	-12	4	0	-5	-2	.	.
